Data on two molecules can be found in ChEMBL document CHEMBL4715754, “Slowing down fat digestion and absorption by an oxadiazolone inhibitor targeting selectively gastric lipolysis” (2016).

A value given as a limit tells only on which side of the number the result lay.

The subject of assay [1] is Rattus norvegicus. The experiment in a line: Inhibition of lipolysis in mesenteric lymph duct-cannulated Wistar rat model assessed as Tmax for maximum fatty acid concentration at 5.3 mg/kg supplemented with olive oil emulsion and measured after 24 hrs (reference value: 6 hrs). The class given is functional, organism-based. The method, boiled down:
(§1)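 Male Wistar rats (8 weeks, 300-350 g), fat-free diet 24 h, mesenteric lymph duct cannulated under ketamine/xylazine. Given 0.8 mL olive oil emulsion (530 mg fatty acids) premixed with inhibitor at 5.3 mg/kg by mouth, then 0.5 mL water. Lymph collected over 24 h; total fatty acids by GC-FID of methyl esters. 7 rats per group; one-way ANOVA with Fisher's test.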

In assay [2] the target is T1, Gastric triacylglycerol lipase (Rattus norvegicus) (UniProt P04634).
T1 sequence (whole entry): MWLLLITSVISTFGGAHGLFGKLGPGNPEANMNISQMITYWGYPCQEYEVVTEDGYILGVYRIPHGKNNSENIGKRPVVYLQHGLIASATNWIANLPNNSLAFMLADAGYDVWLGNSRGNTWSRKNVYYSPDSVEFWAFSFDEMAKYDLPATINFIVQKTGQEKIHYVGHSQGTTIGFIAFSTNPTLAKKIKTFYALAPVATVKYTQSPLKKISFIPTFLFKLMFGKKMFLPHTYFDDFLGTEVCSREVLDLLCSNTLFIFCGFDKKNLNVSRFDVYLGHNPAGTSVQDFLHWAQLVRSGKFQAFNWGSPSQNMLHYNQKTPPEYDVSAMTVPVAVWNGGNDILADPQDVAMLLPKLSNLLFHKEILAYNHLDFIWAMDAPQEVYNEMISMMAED
In words: Inhibition of rat lingual lipase assessed as residual activity by measuring half-inactivation time at 20:1 molar excess compound concentration preincubated for 1 hr at 25 degreeC. An outline of the steps:
(§2)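 Enzyme pre-incubated with inhibitor (DMSO stock) at fixed molar excess for 1 h at 25 °C without substrate: hCEH x_I=4 (1 mM NaTDC assay), RLL and DGL x_I=20 with 4 mM NaTDC, GPLRP2 x_I=2 with 2 mM NaTDC. Residual activity sampled at intervals by pH-stat on tributyrin emulsion at 37 °C; t1/2 taken at 50% residual activity. DMSO-only controls; at least triplicate.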

Assay [3] deals with Rattus norvegicus. In words: Inhibition of lipolysis in mesenteric lymph duct-cannulated Wistar rat model assessed as decrease in intestinal lipid absorption at 5.3 mg/kg supplemented with olive oil emulsion and measured after 24 hrs relative to control. It counts as functional. More on the design: scale not given: the % may be the effect or the level left. An outline of the steps: as §1

Assay [4] deals with T2, Gastric triacylglycerol lipase (Canis lupus familiaris) (UniProt P80035).
T2 sequence (whole entry): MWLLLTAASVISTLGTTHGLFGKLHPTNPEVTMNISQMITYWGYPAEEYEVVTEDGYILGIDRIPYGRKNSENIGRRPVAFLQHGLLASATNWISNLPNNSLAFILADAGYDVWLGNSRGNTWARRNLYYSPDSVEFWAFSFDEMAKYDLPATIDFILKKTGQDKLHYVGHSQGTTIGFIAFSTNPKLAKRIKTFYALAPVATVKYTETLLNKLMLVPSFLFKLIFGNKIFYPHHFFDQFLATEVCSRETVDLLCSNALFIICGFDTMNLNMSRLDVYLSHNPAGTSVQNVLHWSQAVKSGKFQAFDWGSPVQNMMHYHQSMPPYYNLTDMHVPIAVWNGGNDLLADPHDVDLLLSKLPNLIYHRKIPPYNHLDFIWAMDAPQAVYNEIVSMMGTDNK
The experiment in a line: Inhibition of recombinant dog gastric lipase preincubated for 1 hr at 25 degreeC.

Assay [5] has as its system Rattus norvegicus. In words: Inhibition of lipolysis in mesenteric lymph duct-cannulated Wistar rat model assessed as decrease in intestinal lipid absorption at 5.3 mg/kg supplemented with olive oil emulsion and measured after 6 hrs relative to control. Set-up: scale not given: the % may be the effect or the level left. It counts as functional. An outline of the steps:
as §1

For another assay, the species on record is Homo sapiens. The experiment in a line: Inhibition of human pancreatic carboxylesterase assessed as residual activity by measuring half-inactivation time at 4:1 molar excess compound concentration preincubated for 1 hr at 25 degreeC. The method, boiled down:
as §2

Assay [6] has as its system Rattus norvegicus. In words: Inhibition of lipolysis in mesenteric lymph duct-cannulated Wistar rat model assessed as initial velocity of fatty acid output at 5.3 mg/kg supplemented with olive oil emulsion and measured after 24 hrs (reference value: 12.3 +/- 0.46 mg/ml/h). It counts as functional.
The target in assay [7] is T3, Pancreatic lipase-related protein 2 (Cavia porcellus) (UniProt P81139).
T3 sequence (whole entry): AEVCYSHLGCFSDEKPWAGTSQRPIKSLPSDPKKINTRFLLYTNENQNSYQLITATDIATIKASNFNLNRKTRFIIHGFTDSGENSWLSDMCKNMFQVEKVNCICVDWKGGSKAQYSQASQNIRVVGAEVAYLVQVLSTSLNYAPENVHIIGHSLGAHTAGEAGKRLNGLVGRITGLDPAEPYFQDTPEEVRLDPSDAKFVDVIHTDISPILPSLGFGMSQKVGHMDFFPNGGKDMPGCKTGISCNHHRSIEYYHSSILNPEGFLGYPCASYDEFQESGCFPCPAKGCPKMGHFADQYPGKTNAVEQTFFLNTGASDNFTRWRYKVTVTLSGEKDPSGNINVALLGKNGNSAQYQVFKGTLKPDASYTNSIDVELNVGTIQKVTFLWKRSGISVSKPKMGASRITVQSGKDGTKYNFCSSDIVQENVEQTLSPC
In words: Inhibition of recombinant guinea pig PL-RP2 expressed in Aspergillus oryzae assessed as residual activity by measuring half-inactivation time at 2:1 molar excess compound concentration preincubated for 1 hr at 25 degreeC. The method, boiled down: as §2

In assay [8] the target is T4, Pancreatic triacylglycerol lipase (Homo sapiens) (UniProt P16233).
T4 sequence (whole entry): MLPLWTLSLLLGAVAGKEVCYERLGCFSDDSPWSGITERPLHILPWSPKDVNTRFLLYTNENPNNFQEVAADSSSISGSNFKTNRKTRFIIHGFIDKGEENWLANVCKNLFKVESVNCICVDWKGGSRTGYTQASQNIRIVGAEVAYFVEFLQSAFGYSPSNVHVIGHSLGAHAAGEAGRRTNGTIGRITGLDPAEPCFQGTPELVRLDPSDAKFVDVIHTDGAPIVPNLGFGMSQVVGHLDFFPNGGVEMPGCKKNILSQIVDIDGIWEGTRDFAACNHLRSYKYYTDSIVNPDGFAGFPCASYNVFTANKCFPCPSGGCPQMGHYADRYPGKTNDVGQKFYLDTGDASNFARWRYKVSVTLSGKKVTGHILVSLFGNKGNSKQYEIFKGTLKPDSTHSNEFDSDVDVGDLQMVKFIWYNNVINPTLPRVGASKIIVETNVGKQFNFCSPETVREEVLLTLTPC
In words: Inhibition of human pancreatic lipase preincubated for 30 mins at 25 degreeC. The method, boiled down:
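Pancreatic lipase from human pancreatic juice (54 µg/mL HPL stock) or porcine pancreatic extract (32 µg/mL PPL stock) was held in 10 mM MES pH 7.0, 150 mM NaCl. It was pre-incubated with inhibitor from DMSO stock for 30 min at 25 °C with 4 mM NaTDC at varied molar excess. Residual activity was read by pH-stat on tributyrin at 37 °C, pH 8.0, with 2 mM CaCl₂ and 4 mM NaTDC. x_I50 was taken from residual activity; DMSO-only controls were run.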

Assay [9] concerns the target T3, Pancreatic lipase-related protein 2 (Cavia porcellus). The experiment in a line: Inhibition of recombinant guinea pig PL-RP2 expressed in Aspergillus oryzae preincubated for 1 hr at 25 degreeC.
In assay [10] the target is T2, Gastric triacylglycerol lipase (Canis lupus familiaris). In words: Inhibition of recombinant dog gastric lipase assessed as residual activity by measuring half-inactivation time at 20:1 molar excess compound concentration preincubated for 1 hr at 25 degreeC. The method, boiled down: as §2

`O=c1oc(OCCOCc2ccccc2)nn1-c1cccc(Oc2ccccc2)c1`: the Tmax in the assay with Rattus norvegicus [1] turned out to be 5 h. The T1/2 in [2] was determined as 297 s; in the assay filed under Homo sapiens, 78.6 s; in assay [7], 31.2 s; in assay [10], 101 s. Besides, the figures for the Activity in the assay on Rattus norvegicus [3] and in the assay on Rattus norvegicus [5] were -24% and -9.1%, respectively. For the same molecule, the results for the XI50 in [4], in [8] and in [9] were 0.5 molar excess, over 400 molar excess and 0.64 molar excess, respectively. The V0 in the assay on Rattus norvegicus [6] turned out to be 9.8 mg/mL/h.

In the case of `CCCCCCCCCCC[C@@H](C[C@@H]1OC(=O)[C@H]1CCCCCC)OC(=O)[C@@H](CC(C)C)NC=O`, the Tmax in the assay with Rattus norvegicus [1] was found to be 6 h. The T1/2 in assay [2] was 23.4 s; in the assay filed under Homo sapiens, 31.2 s; in [7] it was 24 s; in [10] it was 35.4 s. For the same molecule, the Activity is reported as -70.9% in the assay on Rattus norvegicus [3] and -37.4% with Rattus norvegicus [5]. Further, the XI50 in assay [4] was 5.6 molar excess; in assay [8], 11.1 molar excess; in assay [9] it was 0.53 molar excess. In the assay on Rattus norvegicus [6], the V0 came out at 4.4 mg/mL/h.
